# Test results: ChEMBL document CHEMBL4028911, “Discovery of a Small-Molecule Bromodomain-Containing Protein 4 (BRD4) Inhibitor That Induces AMP-Activated Protein Kinase-Modulated Autophagy-Associated Cell Death in Breast Cancer” (J Med Chem, 2017)
# Active and inactive are the calls of the source. No cut-off for these calls is given here.
# Assays:
# MDA-MB-231 [1] = assay: Induction of autophagy in human MDA-MB-231 cells assessed as reduction in cell viability at 3 uM administered at 1 hr post […] addition by MTT assay; assay type: functional, cell-based
# Summary of the method: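 MDA-MB-231 cells seeded at 5×10^4 cells/ml and grown 24 h. 3-MA (1 mM) added 1 h before 3 μM test agent. MTT (5 mg/ml) for 4 h, formazan dissolved in DMSO, absorbance read at 570 nm.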
# [2] = target: T1, Bromodomain-containing protein 4 (Homo sapiens, UniProt O60885); assay: Inhibition of BRD4 in human MCF7 cells assessed as downregulation of AKT phosphorylation at ser473 at 1.5 uM measured up to 36 hrs by Western blot analysis; assay type: cell-based
# Summary of the method: (§1)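 MCF-7 (1.5 μM) or MDA-MB-231 (3 μM) cells treated for indicated times. Adherent and floating cells lysed in RIPA with 1 mM PMSF. Equal protein run on 10-15% SDS-PAGE, blotted to PVDF, blocked in milk or BSA, HRP/ECL detection. β-actin loading control.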
# Mus musculus [3] = assay: In vivo inhibition of BRD4 expression in BALB/c mouse xenografted with human MDA-MB-231 cells at 100 mg/kg, ig administered once a day for 27 days by Western blot analysis; assay type: functional, organism-based
# Summary of the method: (§2)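 Tumor tissues excised from MCF-7 or MDA-MB-231 xenograft mice were lysed and analysed by western blot for BRD4, c-Myc, LC3 and cleaved caspase-3.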
# [4] = target: T1, Bromodomain-containing protein 4; assay: Inhibition of BRD4 in human MDA-MB-231 cells assessed as induction of AMPKalpha phosphorylation at thr172 at 3 uM measured up to 36 hrs by Western blot analysis; assay type: cell-based; summary of the method: as §1
# [5] = target: T1, Bromodomain-containing protein 4; assay: Inhibition of BRD4 in human MCF7 cells assessed as downregulation of AKT phosphorylation at thr308 at 1.5 uM measured up to 36 hrs by Western blot analysis; assay type: cell-based; summary of the method: as §1
# Mus musculus [6] = assay: In vivo inhibition of c-Myc expression in BALB/c mouse xenografted with human MDA-MB-231 cells at 100 mg/kg, ig administered once a day for 27 days by Western blot analysis; assay type: functional, organism-based; summary of the method: as §2
# [7] = target: T1, Bromodomain-containing protein 4; assay: Inhibition of BRD4 in human MDA-MB-231 cells assessed as downregulation of AKT phosphorylation at ser473 at 3 uM measured up to 36 hrs by Western blot analysis; assay type: cell-based; summary of the method: as §1
# [8] = target: AMP-activated protein kinase, AMPK (Homo sapiens) (UniProt P54646+O43741+P54619+Q9UGJ0+Q9Y478+Q13131+Q9UGI9); assay: Activation of AMPK (unknown origin) at 1 to 10^6 nM using MBP as substrate after 60 mins in presence of ATP by […] assay
# Summary of the method: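 ADP-Glo luminescent kinase assay; AMPK or ULK1 enzyme, substrate, ATP and compound diluted in 40 mM Tris pH 7.5, 20 mM MgCl2, 0.1 mg/ml BSA, 50 µM DTT. Enzyme (10 ng) mixed with MBP (0.1 µg/µl)/ATP (10 µM) and compound, 60 min at room temperature. ADP-Glo reagent 40 min, then detection reagent 30 min, luminescence read; signal rises with kinase activity.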
# Mus musculus [9] = assay: Induction of LC3 accumulation in BALB/c mouse xenografted with human MCF7 cells at 100 mg/kg, ig administered once a day for 24 days by Western blot analysis; assay type: functional, organism-based; summary of the method: as §2
# MDA-MB-231 [10] = assay: Induction of autophagy in human MDA-MB-231 cells assessed as increase in LC3B puncta at 3 uM after 24 hrs by DAPI-staining based immunocytochemistry; assay type: functional, cell-based
# Summary of the method: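 MDA-MB-231 cells treated with 3 μM for 24 h. Blocked in PBS with 1.5% goat serum, anti-LC3B (1:200 in PBS/1% BSA) overnight at 4 °C, then FITC secondary 1 h at room temperature. DAPI counterstain; LC3B puncta scored by fluorescence microscopy.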
# [11] = target: Bromodomain-containing protein 2 (Homo sapiens, UniProt P25440); assay: Inhibition of recombinant human N-terminal GST-tagged BRD2 bromodomain-1 (65 to 187 residues) expressed in Escherichia coli expression system after 120 mins by TR-FRET assay
# Summary of the method: (§3)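 TR-FRET bromodomain binding. Recombinant BRD domain, BET ligand and test agent in 20 μl assay buffer with 1% DMSO final. Incubated 120 min at room temperature. Blank lacks BET ligand.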
# MDA-MB-231 [12] = assay: Induction of autophagy in human MDA-MB-231 cells assessed as downregulation of p62/SQSTM1 expression at 3 uM in presence of ATG5 siRNA by Western blot analysis; assay type: functional, cell-based
# [13] = target: T1, Bromodomain-containing protein 4; assay: Inhibition of BRD4 in human MDA-MB-231 cells assessed as increase in ULK1 phosphorylation at ser317 at 3 uM up to 36 hrs by Western blot analysis; assay type: cell-based; summary of the method: as §1
# MDA-MB-468 [14] = assay: Induction of autophagy in human MDA-MB-468 cells assessed as upregulation of beclin1 expression measured up to 48 hrs by Western blot analysis; assay type: functional, cell-based
# [15] = target: T1, Bromodomain-containing protein 4; assay: Inhibition of BRD4 interaction with p53 in human MCF7 cells at 1.5 uM by co-immunoprecipitation assay; assay type: cell-based
# Summary of the method: (§4)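 Cells lysed in RIPA buffer (40 mM Tris-HCl pH 7.5, 150 mM NaCl, 0.5% NP-40, 5% glycerol, 10 mM NaF, protease inhibitors). Lysates incubated overnight at 4 °C with BRD4 or p53 antibody plus protein A/G beads, washed 3 times, resolved on 10% SDS-PAGE and blotted for AMPKα or p53.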
# [16] = target: T1, Bromodomain-containing protein 4; assay: Inhibition of BRD4 interaction with AMPK in human MCF7 cells at 1.5 uM by co-immunoprecipitation assay; assay type: cell-based; summary of the method: as §4
# MCF7 = assay: Induction of autophagy in human MCF7 cells assessed as downregulation of p62/SQSTM1 expression at 1.5 uM in presence of ATG5 siRNA by Western blot analysis; assay type: functional, cell-based
# MDA-MB-468 [17] = assay: Induction of autophagy in human MDA-MB-468 cells assessed as increase in LC3-2 expression expression measured up to 48 hrs by Western blot analysis; assay type: functional, cell-based
# [18] = target: Bromodomain testis-specific protein (Homo sapiens, UniProt Q58F21); assay: Inhibition of recombinant human N-terminal GST-tagged BRDT bromodomain-1 (22 to 138 residues) expressed in Escherichia coli expression system after 120 mins by TR-FRET assay; summary of the method: as §3
# MDA-MB-231 [19] = assay: Induction of autophagy in human MDA-MB-231 cells assessed as assessed as cytoplasmic vacuolization; assay type: functional, cell-based
# [20] = target: T1, Bromodomain-containing protein 4; assay: Inhibition of BRD4 in human MDA-MB-231 cells assessed as reduction in ATG13 protein expression at 3 uM up to 36 hrs by Western blot analysis; assay type: cell-based; summary of the method: as §1
# MDA-MB-231 [21] = assay: Induction of autophagy in human MDA-MB-231 cells assessed as upregulation of beclin1 expression at 3 uM measured up to 36 hrs by Western blot analysis; assay type: functional, cell-based
# Summary of the method: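 MDA-MB-231 cells (DMEM, 10% FBS, 37 °C, 5% CO2) exposed to 3 μM for indicated times. Adherent and floating cells collected, lysed in RIPA with 1 mM PMSF at 4 °C for 1 h. Protein quantified by DC assay, resolved on 10-15% SDS-PAGE, blotted to PVDF, ECL detection.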
# Sequence of Bromodomain-containing protein 2 (P25440 whole entry, the tested form may be a part): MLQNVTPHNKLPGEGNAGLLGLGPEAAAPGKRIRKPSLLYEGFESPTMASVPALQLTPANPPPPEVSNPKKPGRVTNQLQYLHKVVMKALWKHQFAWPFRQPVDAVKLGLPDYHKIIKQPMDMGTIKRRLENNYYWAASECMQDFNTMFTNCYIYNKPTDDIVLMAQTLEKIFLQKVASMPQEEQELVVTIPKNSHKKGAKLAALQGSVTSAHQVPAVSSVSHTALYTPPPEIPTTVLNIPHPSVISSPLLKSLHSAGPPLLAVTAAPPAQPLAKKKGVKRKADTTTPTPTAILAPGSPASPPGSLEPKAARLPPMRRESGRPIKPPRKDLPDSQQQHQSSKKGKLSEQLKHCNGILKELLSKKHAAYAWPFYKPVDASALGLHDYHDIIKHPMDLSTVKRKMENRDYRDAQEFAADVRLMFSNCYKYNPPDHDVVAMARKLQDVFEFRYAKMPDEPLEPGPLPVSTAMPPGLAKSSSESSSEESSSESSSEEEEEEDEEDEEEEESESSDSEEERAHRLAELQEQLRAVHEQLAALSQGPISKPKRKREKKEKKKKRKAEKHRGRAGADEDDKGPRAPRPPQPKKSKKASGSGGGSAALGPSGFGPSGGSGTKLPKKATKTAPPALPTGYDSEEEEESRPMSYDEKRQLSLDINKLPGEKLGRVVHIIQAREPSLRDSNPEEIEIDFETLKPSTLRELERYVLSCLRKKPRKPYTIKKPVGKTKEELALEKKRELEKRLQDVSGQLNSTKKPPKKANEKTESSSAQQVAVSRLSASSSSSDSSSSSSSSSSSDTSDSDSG
smiles,measurement,setting,value
Cc1cc(-c2nc3sc4c(c3c(=O)[nH]2)CCN(C)C4)cc(C)c1O,Activity,MDA-MB-231 [1],inactive
same,inhibition,[2],Active
same,Activity,Mus musculus [3],Active
same,inhibition,[4],Active
same,inhibition,[5],Active
same,Activity,Mus musculus [6],Active
same,inhibition,[7],Active
same,Activity,[8],inactive
same,Activity,Mus musculus [9],Active
same,Activity,MDA-MB-231 [10],Active
same,IC50,[11],24.6 µM
same,Activity,MDA-MB-231 [12],inactive
same,inhibition,[13],Active
same,Activity,MDA-MB-468 [14],inactive
same,inhibition,[15],Active
same,inhibition,[16],Active
same,Activity,MCF7,inactive
same,Activity,MDA-MB-468 [17],Active
same,IC50,[18],> 100 µM
same,Activity,MDA-MB-231 [19],Active
same,inhibition,[20],Active
same,Activity,MDA-MB-231 [21],Active
